From ChEMBL document CHEMBL1165897, “Design, synthesis, characterization, and antibacterial activity of {5-chloro-2-[(3-substitutedphenyl-1,2,4-oxadiazol-5-yl)-methoxy]-phenyl}-(phenyl)-methanones” (2010)
≈ marks a conversion by molar mass, not a printed value.

Key:
Staphylococcus aureus [1] = assay: Antibacterial activity against Staphylococcus aureus NCIM 2079; ATCC 6538P after 24 hrs by microtitration method; type: functional; settings: ATCC6538P
Procedure, shortened: (§1)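 Microtitration assay using the same isolates as the cup plate test; MIC taken as the lowest concentration of test sample or antibiotic giving no visible growth.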

Escherichia coli [2] = assay: Antibacterial activity against Escherichia coli NCIM 2065; ATCC 8739 at […] after 24 hrs by agar cup plate method; type: functional; settings: ATCC 8739, 24 h, read-out: IZ
Procedure, shortened: (§2)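 Agar cup plate diffusion: test compounds at 100 µg/mL in 20% water in DMSO placed in bores cut in agar plates seeded with each organism, alongside standard drugs; incubated 37 °C for 24 h, then zone of inhibition around the bore measured. Values are the average of three experiments.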

Escherichia coli [3] = assay: Antibacterial activity against Escherichia coli NCIM 2065; ATCC 8739 after 24 hrs by microtitration method; type: functional; settings: ATCC 8739, 24 h; procedure, shortened: as §1
Klebsiella pneumoniae = assay: Antibacterial activity against Klebsiella pneumoniae NCIM 2957; ATCC 11298 after 24 hrs by microtitration method; type: functional; settings: ATCC 11298, 24 h; procedure, shortened: as §1
Staphylococcus aureus [4] = assay: Antibacterial activity against Staphylococcus aureus NCIM 2079; ATCC 6538P at […] after 24 hrs by agar cup plate method; type: functional, NCIM 2079; ATCC6538P; set-up: dose or concentration left out as unconfirmed; settings: ATCC6538P, read-out: IZ
Bacillus subtilis [5] = assay: Antibacterial activity against Bacillus subtilis NCIM 2063; ATCC 6633 at […] after 24 hrs by agar cup plate method; type: functional, NCIM 2063; ATCC6633; settings: ATCC6633, 24 h, read-out: IZ; procedure, shortened: as §2
Bacillus subtilis [6] = assay: Antibacterial activity against Bacillus subtilis NCIM 2063; ATCC 6633 after 24 hrs by microtitration method; type: functional, NCIM 2063; ATCC6633; settings: ATCC6633, 24 h; procedure, shortened: as §1

Row | MIC (Staphylococcus aureus [1]) [µg/mL] | MIC (Escherichia coli [3]) [µg/mL] | MIC (Klebsiella pneumoniae) [µg/mL] | MIC (Bacillus subtilis [6]) [µg/mL] | Structure (SMILES) | zone of inhibition at 100000 µg/mL (Escherichia coli [2]) [mm] | zone of inhibition (Staphylococcus aureus [4]) [mm] | zone of inhibition at 100000 µg/mL (Bacillus subtilis [5]) [mm]
1 | 40 (≈ 94.6 µM) | 29.6 (≈ 70 µM) | 30 (≈ 70.9 µM) | 30.6 (≈ 72.4 µM) | Cc1cc(-c2noc(COc3ccc(Cl)cc3C(=O)c3ccccc3)n2)ccc1F | 20 | 15 | 17
2 | 22.4 (≈ 50.8 µM) | 29.8 (≈ 67.6 µM) | 30.6 (≈ 69.4 µM) | 21.5 (≈ 48.8 µM) | Cc1cc(F)c(-c2noc(COc3ccc(Cl)cc3C(=O)c3ccccc3)n2)cc1F | 19 | 25 | 27
3 | 3.36 (≈ 9.62 µM) | 3.88 (≈ 11.1 µM) | 4 (≈ 11.4 µM) | 3.28 (≈ 9.39 µM) | CC1(C)S[C@@H]2[C@H](NC(=O)[C@H](N)c3ccccc3)C(=O)N2[C@H]1C(=O)O [AMPICILLIN] | 30 | 31 | 32
4 | 41.6 (≈ 80.5 µM) | 62.2 (≈ 120 µM) | 46 (≈ 89 µM) | 30.8 (≈ 59.6 µM) | O=C(c1ccccc1)c1cc(Cl)ccc1OCc1nc(-c2ccc(I)cc2)no1 | 10 | 13 | 16
5 | 40.6 (≈ 99.3 µM) | 30.8 (≈ 75.3 µM) | 42 (≈ 103 µM) | 39.6 (≈ 96.9 µM) | O=C(c1ccccc1)c1cc(Cl)ccc1OCc1nc(-c2ccc(F)cc2)no1 | 16 | 14 | 15
6 | 30 (≈ 68.4 µM) | 30.6 (≈ 69.7 µM) | 30.8 (≈ 70.2 µM) | 29.8 (≈ 67.9 µM) | COc1cc(-c2noc(COc3ccc(Cl)cc3C(=O)c3ccccc3)n2)ccc1F | 17 | 18 | 19
7 | 39.6 (≈ 91.5 µM) | 60.8 (≈ 140 µM) | 62 (≈ 143 µM) | 40.6 (≈ 93.8 µM) | CC(C)c1ccc(-c2noc(COc3ccc(Cl)cc3C(=O)c3ccccc3)n2)cc1 | 11 | 15 | 14
8 | 29.8 (≈ 68.5 µM) | 59.4 (≈ 137 µM) | 40 (≈ 92 µM) | 42.2 (≈ 97 µM) | CCOc1ccc(-c2noc(COc3ccc(Cl)cc3C(=O)c3ccccc3)n2)cc1 | 11 | 19 | 13
9 | 68 (≈ 174 µM) | 64.2 (≈ 164 µM) | 62 (≈ 159 µM) | 41 (≈ 105 µM) | O=C(c1ccccc1)c1cc(Cl)ccc1OCc1nc(-c2ccccc2)no1 | 10 | 9 | 14
10 | 30.6 (≈ 69 µM) | 30.8 (≈ 69.5 µM) | 39.6 (≈ 89.3 µM) | 29.8 (≈ 67.2 µM) | O=C(c1ccccc1)c1cc(Cl)ccc1OCc1nc(-c2ccc(F)c(Cl)c2)no1 | 16 | 17 | 19
